ChEMBL document CHEMBL3853331, “Preparation, Antiepileptic Activity, and Cardiovascular Safety of Dihydropyrazoles as Brain-Penetrant T-Type Calcium Channel Blockers” (J Med Chem, 2016)
Values after ≈ are worked out from the molar mass of the structure shown.

Key:
[1] = Volume of distribution at steady state in Wistar rat plasma at 0.2 mg/kg, iv administered 2 hrs after aminobenzotriazol-treatment; type: ADME, organism-based; settings: read-out: Vdss
Outline: (§1)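 Rats dosed orally with the CYP inhibitor aminobenzotriazol 2 h before the iv dose of 0.2 mg/kg. Oral dose was 2 mg/kg.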

[2] = Metabolic stability in human microsomes measured per mg protein; type: ADME, Microsome
[3] = species on record: Rattus norvegicus; experiment: Inhibition of Wistar rat brain potassium channel at 10 uM assessed as reduction in fast potassium current at -80 mV holding potential measured after 180 secs
Outline: (§2)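 Cortical neurons from E18 Wistar rat embryos, cultured 9-15 days, recorded by manual patch clamp from a holding potential of -80 mV. K+ currents: one 50-ms step to 0 mV, fast as peak outward and slow as end-of-pulse current. Na+ currents: train of fifteen 10-ms steps to 0 mV, peak inward current read at the first and last pulses. Effects read at least 180 s after application.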

[4] = system: Rattus norvegicus; experiment: Anticonvulsant activity in WAG/Rij rat model of generalized nonconvulsive absence-like epilepsy assessed as decrease in number of spontaneous seizures at 100 mg/kg, po administered as single dose at beginning of nocturnal active phase measured over 12 hrs by radiotelometry relative to vehicle control
[5] = molecular target: T1, Voltage-dependent T-type calcium channel subunit alpha-1H (Homo sapiens, UniProt O95180); experiment: Inhibition of human T-type calcium channel Cav3.2 expressed in CHO cells assessed as inhibition of calcium tail current at -90 mV holding potential measured after 150 secs by QPatch assay; type: cell-based
Outline: (§3)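 CHO cells stably expressing human Cav3.1, Cav3.2 or Cav3.3, automated QPatch recording. 3-ms depolarization to +20 mV from a holding potential of -90 or -60 mV. Ca2+ tail current measured at -60 mV. Cs-glutamate internal and TEA-Cl external solution with 5 mM Ca2+. Effect read 150 s after application.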

[6] = Intrinsic clearance in rat hepatocytes; type: ADME, cell-based, Hepatocyte
[7] = Drug uptake in Wistar rat CSF at 10 mg/kg, po measured after 3 hrs; type: ADME, organism-based, Cerebrospinal fluid; settings: read-out: Drug uptake
Outline: (§4)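 Male Wistar rats given oral doses of 10, 30 or 100 mg/kg. Plasma, brain and CSF collected at 1 h, and at 3 h for the 10 mg/kg dose; compound concentrations measured in each.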

[8] = species on record: Rattus norvegicus; experiment: Inhibition of Wistar rat brain neuronal sodium channel assessed as peak inward current at 10 uM measured during last peak; outline: as §2
[9] = Half life in Wistar rat plasma at 0.2 mg/kg, iv administered 2 hrs after aminobenzotriazol-treatment; type: ADME, organism-based
Outline: (§5)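 Male Wistar rats dosed iv at 0.2 mg/kg or po at 2 mg/kg. In the inhibited arm, the broad CYP inhibitor aminobenzotriazol was given orally 2 h before dosing. Clearance, Vss and half-life derived from plasma concentrations after the iv dose; Cmax and Tmax from the po dose.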

[10] = system: MDR1; experiment: Apparent permeability across apical to basolateral side in MDCK cells expressing MDR1 (unknown origin) at 1 uM; type: ADME, cell-based, Canis lupus familiaris; settings: dog
Outline: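 MDR1-transfected MDCK cell monolayers. Compound tested at 1 µM. Apparent permeability measured in both directions, apical to basolateral and basolateral to apical. Efflux ratio taken from the two directional permeabilities.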

[11] = Fraction unbound in Wistar rat microsomes; type: ADME, Microsome
[12] = system: Rattus norvegicus; experiment: Cardiovascular toxicity in spontaneously hypertensive rat assessed as reduction in heart rate at 100 mg/kg, po; type: organism-based; settings: in vivo
Outline: (§6)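 Conscious, freely moving male spontaneously hypertensive rats with telemetry recording MAP, HR and ECG. Single oral dose (5 ml/kg) given as a suspension in 0.5% w/v methylcellulose in water, in the morning during the sleep phase. Vehicle controls run in parallel, n = 8 per group.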

[13] = Unbound drug level in Wistar rat brain at 100 mg/kg, po measured after 1 hr; type: ADME, organism-based; settings: in vivo
[14] = molecular target: T1, Voltage-dependent T-type calcium channel subunit alpha-1H; experiment: Inhibition of human T-type calcium channel Cav3.2 expressed in CHO cells assessed as inhibition of calcium tail current at -60 mV holding potential measured after 150 secs by QPatch assay; type: cell-based; outline: as §3
[15] = system: Rattus norvegicus; experiment: Anticonvulsant activity in WAG/Rij rat model of generalized nonconvulsive absence-like epilepsy assessed as decrease in spontaneous seizures at 100 mg/kg, po administered as single dose at beginning of nocturnal active phase measured over 4 hrs by radiotelometry relative to vehicle control
[16] = Aqueous solubility of the compound at pH 7 by UV-HPLC method; type: physicochemical
Outline: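 Compound dispensed from a 10 mM DMSO stock and the solvent evaporated. Residue stirred 24 h at room temperature in buffer: citrate (55 mM) pH 4.0 or phosphate (67 mM) pH 7.0. Mixture filtered by centrifugation. Filtrate concentration measured by HPLC-UV against calibration solutions.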

[17] = Metabolic stability in rat microsomes measured per mg protein; type: ADME, Microsome
[18] = Drug uptake in Wistar rat brain at 30 mg/kg, po measured after 1 hr; type: ADME, organism-based; settings: read-out: Drug uptake; outline: as §4
[19] = molecular target: Cytochrome P450 2C9 (Homo sapiens, UniProt P11712); experiment: Inhibition of CYP2C9 (unknown origin); type: ADME
[20] = Oral bioavailability in Wistar rat plasma at 2 mg/kg; type: ADME, organism-based
[21] = species on record: Rattus norvegicus; experiment: Inhibition of Wistar rat brain potassium channel at 10 uM assessed as reduction in slow potassium current at -80 mV holding potential measured after 180 secs; outline: as §2
[22] = system: Rattus norvegicus; experiment: Cardiovascular toxicity in spontaneously hypertensive rat assessed as reduction in heart rate at 100 mg/kg, po within 6 hrs post dose; type: organism-based; settings: in vivo; outline: as §6
[23] = system: Rattus norvegicus; experiment: Cardiovascular toxicity in spontaneously hypertensive rat assessed as reduction in mean […] pressure after 18 hrs at 100 mg/kg, po; type: organism-based; settings: in vivo; outline: as §6
[24] = Oral bioavailability in Wistar rat plasma at 2 mg/kg administered 2 hrs after aminobenzotriazol-treatment; type: ADME, organism-based; outline: as §1
[25] = molecular target: T2, Voltage-dependent T-type calcium channel subunit alpha-1I (Homo sapiens, UniProt Q9P0X4); experiment: Inhibition of human T-type calcium channel Cav3.3 expressed in CHO cells assessed as inhibition of calcium tail current at -90 mV holding potential measured after 150 secs by QPatch assay; type: cell-based; outline: as §3
[26] = system: Rattus norvegicus; experiment: Cardiotoxicity in rat assessed as QT prolongation at 100 mg/kg by electrophysiology method; type: toxicity, organism-based; settings: in vivo; outline: as §6
[27] = Clearance in Wistar rat plasma at 0.2 mg/kg, iv; type: ADME, organism-based; outline: as §5
[28] = molecular target: T2, Voltage-dependent T-type calcium channel subunit alpha-1I; experiment: Inhibition of human T-type calcium channel Cav3.3 expressed in CHO cells assessed as inhibition of calcium tail current at -60 mV holding potential measured after 150 secs by QPatch assay; type: cell-based; outline: as §3
[29] = Drug uptake in Wistar rat assessed as unbound drug level measured after 1 hr; type: ADME; settings: in vivo
[30] = Half life in Wistar rat plasma at 0.2 mg/kg, iv; type: ADME, organism-based; outline: as §5
[31] = Cmax in Wistar rat plasma at 2 mg/kg, po administered 2 hrs after aminobenzotriazol-treatment; type: ADME, organism-based; set-up: dose 2 mg/kg, route oral; outline: as §5
[32] = Volume of distribution at steady state in Wistar rat plasma at 0.2 mg/kg, iv; type: ADME, organism-based; settings: read-out: Vdss
[33] = Plasma concentration in Wistar rat at 10 mg/kg, po measured after 3 hrs; type: ADME, organism-based
[34] = Cmax in Wistar rat plasma at 2 mg/kg, po; type: ADME, organism-based; set-up: dose 2 mg/kg, route oral; outline: as §5
[35] = Drug uptake in Wistar rat brain at 10 mg/kg, po measured after 1 hr; type: ADME, organism-based; settings: read-out: Drug uptake; outline: as §4
[36] = species on record: Rattus norvegicus; experiment: Inhibition of Wistar rat brain neuronal sodium channel assessed as reduction in peak inward current at 10 uM measured during first peak; outline: as §2

T1 sequence (O95180 whole entry): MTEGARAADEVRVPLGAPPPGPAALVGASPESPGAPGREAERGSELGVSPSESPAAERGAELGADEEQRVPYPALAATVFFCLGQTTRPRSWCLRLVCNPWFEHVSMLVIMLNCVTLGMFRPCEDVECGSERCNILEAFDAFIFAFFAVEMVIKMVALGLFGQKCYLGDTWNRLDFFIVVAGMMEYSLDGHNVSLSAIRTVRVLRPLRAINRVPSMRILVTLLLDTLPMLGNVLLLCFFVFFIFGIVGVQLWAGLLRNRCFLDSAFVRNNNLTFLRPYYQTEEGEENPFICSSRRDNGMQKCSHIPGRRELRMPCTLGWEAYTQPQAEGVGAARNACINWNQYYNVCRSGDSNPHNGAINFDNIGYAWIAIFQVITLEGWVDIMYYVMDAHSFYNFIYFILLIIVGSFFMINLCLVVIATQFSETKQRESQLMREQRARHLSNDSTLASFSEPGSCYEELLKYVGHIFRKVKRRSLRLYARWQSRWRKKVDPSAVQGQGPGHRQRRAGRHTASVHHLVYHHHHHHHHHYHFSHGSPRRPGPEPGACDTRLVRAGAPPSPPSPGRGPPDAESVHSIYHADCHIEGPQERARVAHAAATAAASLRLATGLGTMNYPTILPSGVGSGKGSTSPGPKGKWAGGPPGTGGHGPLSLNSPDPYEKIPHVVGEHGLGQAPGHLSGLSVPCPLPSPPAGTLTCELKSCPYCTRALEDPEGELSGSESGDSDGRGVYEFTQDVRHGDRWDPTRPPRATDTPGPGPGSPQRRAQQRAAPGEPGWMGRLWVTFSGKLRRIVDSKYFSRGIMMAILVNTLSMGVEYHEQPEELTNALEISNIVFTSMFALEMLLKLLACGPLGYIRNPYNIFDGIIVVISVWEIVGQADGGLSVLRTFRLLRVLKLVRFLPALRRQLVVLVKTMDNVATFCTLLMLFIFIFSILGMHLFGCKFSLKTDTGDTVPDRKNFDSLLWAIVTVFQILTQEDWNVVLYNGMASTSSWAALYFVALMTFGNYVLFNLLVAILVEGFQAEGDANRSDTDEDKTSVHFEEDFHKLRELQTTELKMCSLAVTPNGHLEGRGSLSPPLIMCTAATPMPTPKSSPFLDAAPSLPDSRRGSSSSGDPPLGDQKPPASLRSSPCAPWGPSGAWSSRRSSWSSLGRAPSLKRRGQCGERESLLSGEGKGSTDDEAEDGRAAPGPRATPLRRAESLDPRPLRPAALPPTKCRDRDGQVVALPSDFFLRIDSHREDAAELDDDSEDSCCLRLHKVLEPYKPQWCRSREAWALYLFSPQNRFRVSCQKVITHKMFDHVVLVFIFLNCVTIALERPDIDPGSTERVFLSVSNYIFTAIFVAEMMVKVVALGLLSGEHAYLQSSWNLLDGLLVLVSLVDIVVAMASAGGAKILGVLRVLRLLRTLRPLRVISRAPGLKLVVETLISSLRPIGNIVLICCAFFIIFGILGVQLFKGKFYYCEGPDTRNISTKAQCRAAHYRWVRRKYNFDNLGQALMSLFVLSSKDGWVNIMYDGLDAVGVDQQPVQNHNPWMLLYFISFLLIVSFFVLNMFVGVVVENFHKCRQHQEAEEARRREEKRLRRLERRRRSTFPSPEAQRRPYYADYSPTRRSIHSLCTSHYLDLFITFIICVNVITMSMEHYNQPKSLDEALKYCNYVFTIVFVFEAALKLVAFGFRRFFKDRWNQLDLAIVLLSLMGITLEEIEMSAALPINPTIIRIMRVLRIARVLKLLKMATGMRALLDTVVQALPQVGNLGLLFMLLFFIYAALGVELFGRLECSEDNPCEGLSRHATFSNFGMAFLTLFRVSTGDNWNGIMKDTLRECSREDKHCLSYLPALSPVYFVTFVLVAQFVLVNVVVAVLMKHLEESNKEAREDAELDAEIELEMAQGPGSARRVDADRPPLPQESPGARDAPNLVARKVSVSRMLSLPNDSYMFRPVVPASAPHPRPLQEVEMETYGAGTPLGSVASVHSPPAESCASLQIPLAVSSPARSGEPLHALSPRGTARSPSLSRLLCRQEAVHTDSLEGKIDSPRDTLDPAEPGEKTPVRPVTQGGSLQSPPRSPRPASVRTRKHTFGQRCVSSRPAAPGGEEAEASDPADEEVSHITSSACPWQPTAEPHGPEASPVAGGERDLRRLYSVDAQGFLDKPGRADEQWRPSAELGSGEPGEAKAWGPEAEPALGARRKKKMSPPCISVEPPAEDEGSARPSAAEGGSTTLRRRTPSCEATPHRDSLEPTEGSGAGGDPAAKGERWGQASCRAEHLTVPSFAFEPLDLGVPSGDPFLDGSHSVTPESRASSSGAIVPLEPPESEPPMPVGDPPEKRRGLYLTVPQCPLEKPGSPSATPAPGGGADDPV
T2 sequence (Q9P0X4 whole entry): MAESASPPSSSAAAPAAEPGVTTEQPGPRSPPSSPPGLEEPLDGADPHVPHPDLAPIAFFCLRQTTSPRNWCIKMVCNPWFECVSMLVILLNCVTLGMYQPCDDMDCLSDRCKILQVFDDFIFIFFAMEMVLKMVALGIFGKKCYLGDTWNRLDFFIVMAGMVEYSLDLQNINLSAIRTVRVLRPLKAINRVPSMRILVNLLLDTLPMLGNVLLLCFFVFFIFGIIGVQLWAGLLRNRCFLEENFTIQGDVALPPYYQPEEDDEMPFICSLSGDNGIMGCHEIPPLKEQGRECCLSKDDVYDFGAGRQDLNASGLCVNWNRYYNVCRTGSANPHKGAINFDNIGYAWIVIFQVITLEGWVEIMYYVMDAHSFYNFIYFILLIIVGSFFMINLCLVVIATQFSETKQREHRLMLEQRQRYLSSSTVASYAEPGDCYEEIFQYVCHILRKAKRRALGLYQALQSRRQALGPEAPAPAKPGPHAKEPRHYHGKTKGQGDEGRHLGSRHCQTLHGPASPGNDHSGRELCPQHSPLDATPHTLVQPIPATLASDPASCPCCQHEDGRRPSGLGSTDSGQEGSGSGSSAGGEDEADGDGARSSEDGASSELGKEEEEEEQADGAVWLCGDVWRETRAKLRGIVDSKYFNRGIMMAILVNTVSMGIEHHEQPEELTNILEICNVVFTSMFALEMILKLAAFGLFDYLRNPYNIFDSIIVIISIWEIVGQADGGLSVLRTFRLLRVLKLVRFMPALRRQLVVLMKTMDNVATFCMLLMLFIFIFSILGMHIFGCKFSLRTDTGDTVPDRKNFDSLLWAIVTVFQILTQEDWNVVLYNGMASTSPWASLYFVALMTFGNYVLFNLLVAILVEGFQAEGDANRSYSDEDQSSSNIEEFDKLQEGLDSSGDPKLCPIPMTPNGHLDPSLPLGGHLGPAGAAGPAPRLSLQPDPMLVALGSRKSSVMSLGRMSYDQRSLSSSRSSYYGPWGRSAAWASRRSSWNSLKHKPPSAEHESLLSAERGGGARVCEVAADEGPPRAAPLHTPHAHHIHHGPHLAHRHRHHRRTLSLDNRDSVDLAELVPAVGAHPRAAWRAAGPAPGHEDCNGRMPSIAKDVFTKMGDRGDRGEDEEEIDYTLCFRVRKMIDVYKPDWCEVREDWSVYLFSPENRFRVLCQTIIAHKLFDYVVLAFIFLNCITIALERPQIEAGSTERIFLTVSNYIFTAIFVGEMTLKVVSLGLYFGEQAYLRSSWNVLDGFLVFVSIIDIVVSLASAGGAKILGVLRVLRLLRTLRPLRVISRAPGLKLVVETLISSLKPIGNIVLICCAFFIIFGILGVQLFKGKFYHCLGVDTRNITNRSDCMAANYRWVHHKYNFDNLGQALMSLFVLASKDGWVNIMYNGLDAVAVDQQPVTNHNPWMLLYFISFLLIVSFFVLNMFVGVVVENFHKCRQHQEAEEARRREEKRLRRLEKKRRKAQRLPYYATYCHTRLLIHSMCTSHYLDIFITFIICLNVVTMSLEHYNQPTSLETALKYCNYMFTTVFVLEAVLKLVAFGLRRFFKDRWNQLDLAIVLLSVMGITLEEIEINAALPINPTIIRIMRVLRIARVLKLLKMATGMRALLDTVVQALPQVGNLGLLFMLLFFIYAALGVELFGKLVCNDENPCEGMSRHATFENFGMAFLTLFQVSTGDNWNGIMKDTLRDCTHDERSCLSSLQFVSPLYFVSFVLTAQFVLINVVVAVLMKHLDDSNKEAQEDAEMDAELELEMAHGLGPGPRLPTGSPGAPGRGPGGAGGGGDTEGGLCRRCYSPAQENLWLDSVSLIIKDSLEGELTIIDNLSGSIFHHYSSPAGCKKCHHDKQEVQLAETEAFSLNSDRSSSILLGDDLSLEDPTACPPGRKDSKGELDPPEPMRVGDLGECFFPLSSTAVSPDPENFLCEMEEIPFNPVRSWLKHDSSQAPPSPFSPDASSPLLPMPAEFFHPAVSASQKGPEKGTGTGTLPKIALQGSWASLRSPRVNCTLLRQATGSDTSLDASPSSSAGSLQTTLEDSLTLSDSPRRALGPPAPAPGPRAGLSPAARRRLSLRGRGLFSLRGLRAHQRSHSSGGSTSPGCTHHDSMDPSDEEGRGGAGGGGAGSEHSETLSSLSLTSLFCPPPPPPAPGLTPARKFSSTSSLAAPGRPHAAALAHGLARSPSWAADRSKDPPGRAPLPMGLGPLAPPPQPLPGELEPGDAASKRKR
Sequence of Cytochrome P450 2C9 (P11712 whole entry): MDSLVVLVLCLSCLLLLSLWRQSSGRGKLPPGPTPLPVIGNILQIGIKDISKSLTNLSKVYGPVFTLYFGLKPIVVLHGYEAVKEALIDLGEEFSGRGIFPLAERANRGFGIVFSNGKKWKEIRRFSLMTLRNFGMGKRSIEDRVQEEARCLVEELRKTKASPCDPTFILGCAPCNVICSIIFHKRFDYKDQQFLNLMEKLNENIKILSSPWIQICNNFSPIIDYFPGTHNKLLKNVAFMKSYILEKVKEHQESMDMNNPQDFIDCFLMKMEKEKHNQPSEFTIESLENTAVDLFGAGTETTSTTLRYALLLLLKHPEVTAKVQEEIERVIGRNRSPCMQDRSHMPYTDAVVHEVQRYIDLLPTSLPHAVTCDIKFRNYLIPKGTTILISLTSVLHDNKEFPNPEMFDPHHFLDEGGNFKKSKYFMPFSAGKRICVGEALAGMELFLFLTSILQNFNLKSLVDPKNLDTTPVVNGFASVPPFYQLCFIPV

O=C(Nc1ccc(F)cc1)N1N=C(c2ccncc2)CC1c1ccc(F)cc1 (stereo unspecified)
Vd [1]: 17 L/kg | microsomal CLint [2]: 21 µL/min/mg | inhibition [3]: 18% | inhibition in vivo at 100 mg/kg [4]: 63.5% | IC50 [5]: 1700 nM | CLH [6]: 5.7 µL/min | concentration at 3 h [7]: 29 nM | inhibition [8]: 26% | half-life [9]: 120 h | Papp A→B at 1 µM [10]: 45 ×10⁻⁶ cm/s | fraction unbound [11]: 0.5 | Activity [12]: Toxic | Drug uptake(free) [13]: 128 nM | IC50 [14]: 220 nM | inhibition in vivo at 100 mg/kg [15]: > 99% | solubility [16]: 2 µg/mL (≈ 5.29 µM) | microsomal CLint [17]: 104 µL/min/mg | concentration at 1 h [18]: 2570 nM | IC50 [19]: 1800 nM | bioavailability [20]: 4% | inhibition [21]: 3% | Activity [22]: Non-Toxic | Activity [23]: Non-Toxic | bioavailability [24]: 100% | IC50 [25]: 7000 nM | Activity [26]: Non-Toxic | clearance [27]: 110 mL/min/kg | IC50 [28]: 2000 nM | Drug uptake(free) [29]: 37 nM | half-life [30]: 7.1 h | Cmax [31]: 150 nM | Vd [32]: 23 L/kg | concentration at 3 h [33]: 290 nM | Cmax [34]: 27 nM | concentration at 1 h [35]: 800 nM | inhibition [36]: 15%
